# Source: ChEMBL document CHEMBL1122984, “Synthesis and beta-lactamase inhibitory properties of 2 beta-[(acyloxy)methyl]-2-methylpenam-3 alpha-carboxylic acid 1,1-dioxides” (1985)
# How the values were obtained:
# [1] = target: Beta-lactamase (Staphylococcus aureus) (UniProt P00807); experiment: Minimum protective concentration used to protect the compound against Staphylococcus aureus A9606 beta-lactamase catalyzed hydrolysis
# [2] = tested on: TEM beta-lactamase (Klebsiella pneumoniae); experiment: Minimum protective concentration used to protect the compound against Klebsiella pneumoniae A20634 beta-lactamase catalyzed hydrolysis
# [3] = target: Metallo-beta-lactamase type 2 (Bacteroides fragilis) (UniProt P25910); experiment: Minimum protective concentration used to protect the compound against Bacteroides fragilis A-22,695 beta-lactamase catalyzed hydrolysis
# [4] = tested on: Escherichia coli; experiment: Compound was evaluated for minimum inhibitory concentration in the presence of amoxicillin against Escherichia coli A20111; format: functional
# Procedure, shortened: (§1)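 Agar dilution MIC of a 1:1 (w/w) mixture of test compound with amoxicillin. Organisms were applied to medicated agar plates with a Steers replicator.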
# [5] = tested on: Staphylococcus aureus; experiment: Compound alone was evaluated for minimum inhibitory concentration against Staphylococcus aureus A9606; format: functional
# Procedure, shortened: (§2)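 Agar dilution MIC: organisms deposited onto medicated agar plates with a Steers replication device.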
# [6] = tested on: Escherichia coli; experiment: Compound was evaluated for minimum inhibitory concentration in the presence of amoxicillin against Escherichia coli A20107; format: functional; procedure, shortened: as §1
# [7] = tested on: Staphylococcus aureus; experiment: Compound was evaluated for minimum inhibitory concentration in the presence of amoxicillin against Staphylococcus aureus A15033; format: functional; procedure, shortened: as §1
# [8] = tested on: Staphylococcus aureus; experiment: Compound was evaluated for minimum inhibitory concentration in the presence of amoxicillin against Staphylococcus aureus A9606; format: functional; procedure, shortened: as §1
# [9] = tested on: Staphylococcus aureus; experiment: Compound alone was evaluated for minimum inhibitory concentration against Staphylococcus aureus A15033; format: functional; procedure, shortened: as §2
# [10] = tested on: Escherichia coli; experiment: Compound alone was evaluated for minimum inhibitory concentration against Escherichia coli A20111; format: functional; procedure, shortened: as §2
# [11] = tested on: Escherichia coli; experiment: Compound alone was evaluated for minimum inhibitory concentration against Escherichia coli A20107; format: functional; procedure, shortened: as §2
# [12] = target: Carbapenem-hydrolyzing beta-lactamase KPC (Klebsiella pneumoniae) (UniProt Q9F663)
# Carbapenem-hydrolyzing beta-lactamase KPC (Klebsiella pneumoniae), sequence (Q9F663 whole entry): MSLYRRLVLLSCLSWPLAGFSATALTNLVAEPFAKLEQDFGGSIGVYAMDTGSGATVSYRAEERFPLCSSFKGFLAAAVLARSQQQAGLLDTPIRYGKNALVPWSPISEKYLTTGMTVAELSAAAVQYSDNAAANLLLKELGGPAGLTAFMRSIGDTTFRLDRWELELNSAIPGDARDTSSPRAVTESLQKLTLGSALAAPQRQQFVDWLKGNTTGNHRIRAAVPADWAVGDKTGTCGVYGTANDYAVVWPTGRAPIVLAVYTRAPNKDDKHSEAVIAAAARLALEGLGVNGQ
# Metallo-beta-lactamase type 2 (Bacteroides fragilis), sequence (P25910 whole entry): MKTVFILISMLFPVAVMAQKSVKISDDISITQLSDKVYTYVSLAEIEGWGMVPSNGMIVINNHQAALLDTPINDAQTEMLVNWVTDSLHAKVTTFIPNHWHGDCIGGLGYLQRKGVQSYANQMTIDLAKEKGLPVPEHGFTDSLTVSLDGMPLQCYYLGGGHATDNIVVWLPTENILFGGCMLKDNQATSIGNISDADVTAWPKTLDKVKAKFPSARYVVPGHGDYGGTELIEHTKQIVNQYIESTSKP
# Beta-lactamase (Staphylococcus aureus), sequence (P00807 whole entry): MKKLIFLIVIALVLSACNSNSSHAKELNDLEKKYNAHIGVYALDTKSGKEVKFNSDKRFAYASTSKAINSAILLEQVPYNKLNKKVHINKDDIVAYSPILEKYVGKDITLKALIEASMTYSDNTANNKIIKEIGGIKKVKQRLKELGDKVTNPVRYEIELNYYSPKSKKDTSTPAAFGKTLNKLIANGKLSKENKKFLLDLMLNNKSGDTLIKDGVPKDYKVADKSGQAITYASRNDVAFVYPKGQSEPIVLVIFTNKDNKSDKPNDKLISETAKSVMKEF
Structure (SMILES),MPC [1] [µg/mL],MPC [2] [µg/mL],MPC [3] [µg/mL],MIC [5] [mg/L],MIC [9] [mg/L],MIC [10] [mg/L],MIC [11] [mg/L],other results
C[C@]1(CO)[C@H](C(=O)O)N2C(=O)CC2S1(=O)=O (stereo partly drawn),> 100,6.2,100,,,,,
C[C@]1(CBr)[C@H](C(=O)O)N2C(=O)CC2S1(=O)=O (stereo partly drawn),3.1,1.6,12.5,,,,,
O=C(O)[C@H]1/C(=C/CO)O[C@@H]2CC(=O)N21 [CLAVULANIC ACID],,,63,32,63,63,63,MIC [4]: 4 mg/L; MIC [6]: 16 mg/L; MIC [7]: 4 mg/L; MIC [8]: 2 mg/L
C[C@]1(CCl)[C@H](C(=O)O)N2C(=O)CC2S1(=O)=O (stereo partly drawn),3.1,3.1,12.5,,,,,
CC1(C)[C@H](C(=O)O)N2C(=O)C[C@H]2S1(=O)=O,,,,,,,,MPC [12]: 1.6 µg/mL
CC1(C)S[C@@H]2[C@H](NC(=O)[C@H](N)c3ccc(O)cc3)C(=O)N2[C@H]1C(=O)O [AMOXICILLIN],,,,32,32,> 125,> 125,
